Experimental data published in ChEMBL document CHEMBL2331220, “Benzimidazole clubbed with triazolo-thiadiazoles and triazolo-thiadiazines: new anticancer agents” (2013).

How the values were obtained:
Assay type in all cases: functional
SK-MEL-5 = test: Cytotoxicity against human SK-MEL-5 cells after 48 hrs by SRB assay; settings: SK-MEL-5, 48 h
Method in brief: (§1)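 NCI 60-line five-dose screen. Cells were preincubated 24 h at 37 °C under 5% CO2 and 100% humidity, and time-zero plates were TCA-fixed when compound was added. Five 10-fold concentrations (0.01–100) were tested for 48 h. Cells were fixed with cold TCA (final 10%, 60 min, 4 °C), stained with 0.4% SRB for 10 min, and read at 515 nm. GI50, TGI and LC50 came from growth-percentage formulas, with out-of-range values given as > or <.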

TK-10 = test: Cytotoxicity against human TK10 cells after 48 hrs by SRB assay; settings: TK-10, 48 h
Method in brief: (§2)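 NCI 60-line five-dose screen: cells plated, held 24 h at 37 °C, 5% CO₂ before treatment, with a TCA-fixed time-zero plate. Five final concentrations (0.01–100 µM, 10-fold dilutions) for 48 h. Cells fixed with cold TCA (10% final) and stained with 0.4% SRB in 1% acetic acid. Dye dissolved in 10 mM Tris and read at 515 nm. GI₅₀, TGI and LC₅₀ taken from percent-growth curves.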

T47D = test: Cytotoxicity against human T47D cells after 48 hrs by SRB assay; method in brief: as §2
CAKI-1 = test: Cytotoxicity against human Caki1 cells after 48 hrs by SRB assay; settings: CAKI-1, 48 h; method in brief: as §1
SF-539 = test: Cytotoxicity against human SF539 cells after 48 hrs by SRB assay; settings: SF-539, 48 h; method in brief: as §1
HOP-62 = test: Cytotoxicity against human HOP62 cells after 48 hrs by SRB assay; settings: HOP-62, 48 h; method in brief: as §1
UACC-257 = test: Cytotoxicity against human UACC257 cells after 48 hrs by SRB assay; settings: UACC-257, 48 h; method in brief: as §2
786-0 = test: Cytotoxicity against human 786-0 cells after 48 hrs by SRB assay; settings: 786-0, 48 h; method in brief: as §1
U-251 = test: Cytotoxicity against human U251 cells after 48 hrs by SRB assay; settings: U-251, 48 h; method in brief: as §2
[1] = Cytotoxicity against human EKVX cells after 48 hrs by SRB assay; method in brief: as §1
HCC 2998 = test: Cytotoxicity against human HCC2998 cells after 48 hrs by SRB assay; settings: HCC 2998, 48 h; method in brief: as §1
NCI-H322M = test: Cytotoxicity against human NCI-H322M cells after 48 hrs by SRB assay; method in brief: as §1
MCF7 = test: Cytotoxicity against human MCF7 cells after 48 hrs by SRB assay; settings: MCF7, 48 h; method in brief: as §1
MDA-MB-231 = test: Cytotoxicity against human MDA-MB-231 cells after 48 hrs by SRB assay; settings: MDA-MB-231, 48 h; method in brief: as §1
SK-MEL-28 = test: Cytotoxicity against human SK-MEL-28 cells after 48 hrs by SRB assay; settings: SK-MEL-28, 48 h; method in brief: as §1
UACC-62 = test: Cytotoxicity against human UACC62 cells after 48 hrs by SRB assay; settings: UACC-62, 48 h; method in brief: as §2
SN12C = test: Cytotoxicity against human SN12C cells after 48 hrs by SRB assay; method in brief: as §2
Malme-3M = test: Cytotoxicity against human MALME-3M cells after 48 hrs by SRB assay; method in brief: as §1
PC-3 = test: Cytotoxicity against human PC3 cells after 48 hrs by SRB assay; settings: PC-3, 48 h; method in brief: as §1
[2] = read-out: LC50 (the source's name)
[3] = read-out: pLC50 (the source's name) (converted)

O=C(CCc1nnc2sc(-c3ccc(Cl)cc3Cl)nn12)c1nc2ccccc2[nH]1
GI50 (SK-MEL-5; read-out: GI50): 1390 nM | CC50 (SK-MEL-5; [2]): 5190 nM | TGI (SK-MEL-5; read-out: TGI): 2690 nM | GI50 (SK-MEL-5; read-out: pGI50 (converted)): 1380 nM | CC50 (SK-MEL-5; [3]): 5250 nM | TGI (SK-MEL-5; read-out: pTGI (converted)): 2690 nM | GI50 (TK-10; read-out: GI50): 2010 nM | LC50 (TK-10; read-out: LC50): 6300 nM | TGI (TK-10; read-out: TGI): 3550 nM | GI50 (TK-10; read-out: pGI50 (converted)): 2000 nM | LC50 (TK-10; read-out: pLC50 (converted)): 6310 nM | TGI (TK-10; read-out: pTGI (converted)): 3550 nM | GI50 (T47D; read-out: GI50): 753 nM | LC50 (concentration giving 50% net cell kill) (T47D; read-out: LC50): 7060 nM | TGI (T47D; read-out: TGI): 2510 nM | GI50 (T47D; read-out: pGI50 (converted)): 759 nM | LC50 (concentration giving 50% net cell kill) (T47D; read-out: pLC50 (converted)): 7080 nM | TGI (T47D; read-out: pTGI (converted)): 2510 nM | GI50 (CAKI-1; read-out: GI50): 1450 nM | TGI (CAKI-1; read-out: TGI): 3440 nM | GI50 (CAKI-1; read-out: pGI50 (converted)): 1450 nM | TGI (CAKI-1; read-out: pTGI (converted)): 3470 nM | GI50 (SF-539; read-out: GI50): 2170 nM | CC50 (SF-539; [2]): 22800 nM | TGI (SF-539; read-out: TGI): 4860 nM | GI50 (SF-539; read-out: pGI50 (converted)): 2190 nM | CC50 (SF-539; [3]): 22900 nM | TGI (SF-539; read-out: pTGI (converted)): 4900 nM | GI50 (HOP-62; read-out: GI50): 576 nM | CC50 (HOP-62; [2]): 6160 nM | TGI (HOP-62; read-out: TGI): 2120 nM | GI50 (HOP-62; read-out: pGI50 (converted)): 575 nM | CC50 (HOP-62; [3]): 6170 nM | TGI (HOP-62; read-out: pTGI (converted)): 2140 nM | GI50 (UACC-257; read-out: GI50): 2100 nM | LC50 (UACC-257; read-out: LC50): 22500 nM | TGI (UACC-257; read-out: TGI): 5010 nM | GI50 (UACC-257; read-out: pGI50 (converted)): 2090 nM | LC50 (UACC-257; read-out: pLC50 (converted)): 22400 nM | TGI (UACC-257; read-out: pTGI (converted)): 5010 nM | GI50 (786-0; read-out: GI50): 1590 nM | LC50 (786-0; read-out: LC50): 5920 nM | TGI (786-0; read-out: TGI): 3060 nM | GI50 (786-0; read-out: pGI50 (converted)): 1580 nM | LC50 (786-0; read-out: pLC50 (converted)): 5890 nM | TGI (786-0; read-out: pTGI (converted)): 3090 nM | GI50 (U-251; read-out: GI50): 1280 nM | CC50 (U-251; [2]): 5340 nM | TGI (U-251; read-out: TGI): 2610 nM | GI50 (U-251; read-out: pGI50 (converted)): 1290 nM | CC50 (U-251; [3]): 5370 nM | TGI (U-251; read-out: pTGI (converted)): 2630 nM | GI50 ([1]; read-out: GI50): 1530 nM | TGI ([1]; read-out: TGI): 3690 nM | GI50 ([1]; read-out: pGI50 (converted)): 1550 nM | TGI ([1]; read-out: pTGI (converted)): 3720 nM | GI50 (HCC 2998; read-out: GI50): 1630 nM | CC50 (HCC 2998; [2]): 6290 nM | TGI (HCC 2998; read-out: TGI): 3200 nM | GI50 (HCC 2998; read-out: pGI50 (converted)): 1620 nM | CC50 (HCC 2998; [3]): 6310 nM | TGI (HCC 2998; read-out: pTGI (converted)): 3160 nM | GI50 (NCI-H322M; read-out: GI50): 1760 nM | CC50 (NCI-H322M; [2]): 7940 nM | TGI (NCI-H322M; read-out: TGI): 3740 nM | GI50 (NCI-H322M; read-out: pGI50 (converted)): 1780 nM | CC50 (NCI-H322M; [3]): 7940 nM | TGI (NCI-H322M; read-out: pTGI (converted)): 3720 nM | GI50 (MCF7; read-out: GI50): 355 nM | LC50 (MCF7; read-out: LC50): 5970 nM | TGI (MCF7; read-out: TGI): 1500 nM | GI50 (MCF7; read-out: pGI50 (converted)): 355 nM | LC50 (MCF7; read-out: pLC50 (converted)): 6030 nM | TGI (MCF7; read-out: pTGI (converted)): 1510 nM | GI50 (MDA-MB-231; read-out: GI50): 1000 nM | LC50 (MDA-MB-231; read-out: LC50): 5870 nM | TGI (MDA-MB-231; read-out: TGI): 2420 nM | GI50 (MDA-MB-231; read-out: pGI50 (converted)): 1000 nM | LC50 (MDA-MB-231; read-out: pLC50 (converted)): 5890 nM | TGI (MDA-MB-231; read-out: pTGI (converted)): 2400 nM | GI50 (SK-MEL-28; read-out: GI50): 474 nM | CC50 (SK-MEL-28; [2]): 4240 nM | TGI (SK-MEL-28; read-out: TGI): 1670 nM | GI50 (SK-MEL-28; read-out: pGI50 (converted)): 479 nM | CC50 (SK-MEL-28; [3]): 4270 nM | TGI (SK-MEL-28; read-out: pTGI (converted)): 1660 nM | GI50 (UACC-62; read-out: GI50): 1060 nM | LC50 (concentration giving 50% net cell kill) (UACC-62; read-out: LC50): 5610 nM | TGI (UACC-62; read-out: TGI): 2440 nM | GI50 (UACC-62; read-out: pGI50 (converted)): 1070 nM | LC50 (concentration giving 50% net cell kill) (UACC-62; read-out: pLC50 (converted)): 5620 nM | TGI (UACC-62; read-out: pTGI (converted)): 2450 nM | GI50 (SN12C; read-out: GI50): 1230 nM | TGI (SN12C; read-out: TGI): 3100 nM | GI50 (SN12C; read-out: pGI50 (converted)): 1230 nM | TGI (SN12C; read-out: pTGI (converted)): 3090 nM | GI50 (Malme-3M; read-out: GI50): 762 nM | TGI (Malme-3M; read-out: TGI): 2940 nM | GI50 (Malme-3M; read-out: pGI50 (converted)): 759 nM | TGI (Malme-3M; read-out: pTGI (converted)): 2950 nM | GI50 (PC-3; read-out: GI50): 695 nM | LC50 (concentration killing 50% of cells) (PC-3; read-out: LC50): > 100000 nM | TGI (PC-3; read-out: TGI): 3900 nM | GI50 (PC-3; read-out: pGI50 (converted)): 692 nM | LC50 (concentration killing 50% of cells) (PC-3; read-out: pLC50 (converted)): > 100000 nM | TGI (PC-3; read-out: pTGI (converted)): 3890 nM
